Results taken from ChEMBL document CHEMBL1132144, “Synthesis of 9-O-substituted derivatives of 9-hydroxy-5, 6-dimethyl-6H-pyrido[4,3-b]carbazole-1-carboxylic acid (2-(dimethylamino)ethyl)amide and their 10- and 11-methyl analogues with improved antitumor activity” (J Med Chem, 1999).

How the values were obtained:
Mus musculus [1] = experiment: Long-term survivors among 18 mice infected with P388 leukemia, scored on day 60 at 40 mg/kg dose; assay type: functional
How it was run: (§1)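 B6D2F1 mice in groups of 6–7 were inoculated ip on day 0 with 10^6 P388 cells. Dihydrochloride salts were dissolved in water and given iv on day 1 or on days 1, 5 and 9. Doses ranged from a low nontoxic dose to a toxic one. Long-term survivors were counted at day 60.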

Mus musculus [2] = experiment: Percent median survival time of mice injected with B16 melanoma, at a intraperitoneal compound dose of 2.5 mg/kg
L1210 = experiment: Inhibition of murine L1210 leukemia cell proliferation measured by the MTT assay; assay type: functional, cell-based; conditions: Mus musculus
How it was run: (§2)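 Murine L1210 leukemia and B16 melanoma cells were grown in RPMI 1640 with 10% fetal calf serum, 2 mM L-glutamine, penicillin/streptomycin and 10 mM HEPES (pH 7.4). Cells were exposed to nine serial drug dilutions in triplicate for about four doubling times (L1210 48 h, B16 96 h), then read by microculture tetrazolium (MTT) assay. IC50 is the concentration halving optical density versus untreated controls, averaged over ≥2 independent experiments.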

Mus musculus [3] = experiment: Percent median survival time of mice intraperitoneally injected with P388 leukemia was determined from tested at 10 mg/kg at day1,5,9 dose to that of control; assay type: functional
How it was run: (§3)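 P388 leukemia in B6D2F1 mice (groups of 6–7), 10^6 cells inoculated ip on day 0. Dihydrochloride salts were dissolved in water and given iv on day 1 or on days 1, 5, 9. Three doses were tested, then five if active. %T/C = median survival treated/control × 100, reported at the optimal dose (no toxic death, weight loss <20%), from one or two representative experiments.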

Mus musculus [4] = experiment: Long-term survivors among 14 mice infected with B16 melanoma, scored on day 90 at 2.5 mg/kg dose
B16 = experiment: Inhibition of murine B16 melanoma cell proliferation measured by the MTT assay; assay type: functional, cell-based; conditions: Mus musculus; how it was run: as §2
Mus musculus [5] = experiment: Percent median survival time of mice intraperitoneally injected with P388 leukemia was determined from tested at 40 mg/kg at day1 dose to that of control; assay type: functional; conditions: route intraperitoneal; how it was run: as §3
Mus musculus [6] = experiment: Long-term survivors among 12 mice infected with P388 leukemia, scored on day 60 at 10 mg/kg dose; assay type: functional; how it was run: as §1
Mus musculus [7] = experiment: Percent median survival time of mice injected with P388 leukemia, at a subcutaneous compound dose of 10 mg/kg; assay type: functional
Mus musculus [8] = experiment: Percent median survival time of mice injected with B16 melanoma, at a intraperitoneal compound dose of 5 mg/kg
Mus musculus [9] = experiment: Long-term survivors among 12 mice infected with P388 leukemia, scored on day 60 at 10 mg/kg dose on day 1, 5, 9; assay type: functional; how it was run: as §1
Mus musculus [10] = experiment: Long-term survivors among 12 mice infected with P388 leukemia, scored on day 60 at 20 mg/kg dose on day 1; assay type: functional; how it was run: as §1
Mus musculus [11] = experiment: Long-term survivors among 7 mice infected with B16 melanoma, scored on day 90 at 40 mg/kg dose on day 1, 5, 9; assay type: functional
Mus musculus [12] = experiment: Percent median survival time of mice injected with P388 leukemia, at a subcutaneous compound dose of 20 mg/kg; assay type: functional
Mus musculus [13] = experiment: Percent median survival time of mice intraperitoneally injected with P388 leukemia was determined from tested at 160 mg/kg at day1,5,9 dose to that of control; assay type: functional; conditions: route intraperitoneal; how it was run: as §3
Mus musculus [14] = experiment: Percent median survival time of mice intraperitoneally injected with P388 leukemia was determined from tested at 320 mg/kg at day1 dose to that of control; assay type: functional; conditions: route intraperitoneal; how it was run: as §3
Mus musculus [15] = experiment: Percent median survival time of mice injected with B16 melanoma, at a intraperitoneal compound dose of 80 mg/kg
Mus musculus [16] = experiment: Long-term survivors among 6 mice infected with P388 leukemia, scored on day 60 at 320 mg/kg dose; assay type: functional; how it was run: as §1
Mus musculus [17] = experiment: Long-term survivors among 7 mice infected with B16 melanoma, scored on day 90 at 80 mg/kg dose
Mus musculus [18] = experiment: Long-term survivors among 6 mice infected with P388 leukemia, scored on day 60 at 160 mg/kg dose; assay type: functional; how it was run: as §1
Mus musculus [19] = experiment: Percent median survival time of mice injected with P388 leukemia, at a subcutaneous compound dose of 5 mg/kg on day 1, 5, 9; assay type: functional
Mus musculus [20] = experiment: Long-term survivors among 6 mice infected with P388 leukemia, scored on day 60 at 5 mg/kg dose on day 1; assay type: functional; how it was run: as §1
Mus musculus [21] = experiment: Percent median survival time of mice injected with B16 melanoma, at a intraperitoneal compound dose of 20 mg/kg
Mus musculus [22] = experiment: Long-term survivors among 6 mice infected with B16 melanoma, scored on day 90 at 102 mg/kg dose on day 1; assay type: functional
Mus musculus [23] = experiment: Percent median survival time of mice injected with P388 leukemia, at a subcutaneous compound dose of 5 mg/kg on day 1; assay type: functional
Mus musculus [24] = experiment: Long-term survivors among 6 mice infected with P388 leukemia, scored on day 60 at 20 mg/kg dose on day 1; assay type: functional; how it was run: as §1
Mus musculus [25] = experiment: Percent median survival time of mice intraperitoneally injected with P388 leukemia was determined from tested at 20 mg/kg at day1,5,9 dose to that of control; assay type: functional; conditions: route intravenous; how it was run: as §3
Mus musculus [26] = experiment: Long-term survivors among 6 mice infected with P388 leukemia, scored on day 60 at 20 mg/kg dose on day 1, 5, 9; assay type: functional; how it was run: as §1
Mus musculus [27] = experiment: Percent median survival time of mice intraperitoneally injected with P388 leukemia was determined from tested at 20 mg/kg at day1 dose to that of control; assay type: functional; conditions: route intraperitoneal; how it was run: as §3
Mus musculus [28] = experiment: Long-term survivors among 7 mice infected with P388 leukemia, scored on day 90 at 5 mg/kg dose; assay type: functional
Mus musculus [29] = experiment: Long-term survivors among 10 mice infected with P388 leukemia, scored on day 60 at 20 mg/kg dose; assay type: functional
Mus musculus [30] = experiment: Long-term survivors among 10 mice infected with P388 leukemia, scored on day 60 at 10 mg/kg dose; assay type: functional
Mus musculus [31] = experiment: Long-term survivors among 7 mice infected with B16 melanoma, scored on day 90 at 20 mg/kg dose
Mus musculus [32] = experiment: Percent median survival time of mice injected with P388 leukemia, at a intravenous compound dose of 7.5 mg/kg
Mus musculus [33] = experiment: Long-term survivors among 6 mice infected with P388 leukemia, scored on day 60 at 20 mg/kg dose; assay type: functional; how it was run: as §1
Mus musculus [34] = experiment: Long-term survivors among 6 mice infected with P388 leukemia, scored on day 60 at 7.5 mg/kg dose; assay type: functional; how it was run: as §1
Mus musculus [35] = experiment: Percent median survival time of mice injected with B16 melanoma, at a intraperitoneal compound dose of 0.5 mg/kg

Cc1c2c(C(=O)NCCN(C)C)nccc2c(C)c2c1c1cc(O)ccc1n2C
LTS (Mus musculus [1]): 15
T/C (Mus musculus [2]): 166%
IC50 (L1210): 0.0134 µM
T/C (Mus musculus [3]): >600%
LTS (Mus musculus [4]): 1
IC50 (B16): 0.0034 µM
T/C (Mus musculus [5]): >600%
LTS (Mus musculus [6]): 9

Cc1c2ccnc(C(=O)NCCN(C)C)c2cc2c3cc(OC(=O)C4C[C@@H]4c4ccccc4)ccc3n(C)c12 (some centres undefined)
T/C (Mus musculus [7]): 152%
T/C (Mus musculus [8]): 129%
IC50 (L1210): 0.0309 µM
IC50 (B16): 0.0141 µM
LTS (Mus musculus [9]): 0
LTS (Mus musculus [10]): 0
LTS (Mus musculus [11]): 0
T/C (Mus musculus [12]): 146%

Cc1c2ccnc(C(=O)NCCN(C)C)c2cc2c3cc(OP(=O)(O)OCc4ccccc4)ccc3n(C)c12
T/C (Mus musculus [13]): 111%
IC50 (L1210): 4 µM
IC50 (B16): 0.511 µM
T/C (Mus musculus [14]): 142%
T/C (Mus musculus [15]): 144%
LTS (Mus musculus [16]): 0
LTS (Mus musculus [17]): 0
LTS (Mus musculus [18]): 0

Cc1c2ccnc(C(=O)NCCN(C)C)c2cc2c3cc(OC(=O)N4CCN(C(c5ccccc5)c5ccccc5)CC4)ccc3n(C)c12
T/C (Mus musculus [19]): 94%
IC50 (L1210): 0.164 µM
LTS (Mus musculus [20]): 0
IC50 (B16): 0.59 µM
T/C (Mus musculus [21]): 102%
LTS (Mus musculus [22]): 0
T/C (Mus musculus [23]): 102%

Cc1c2ccnc(C(=O)NCCN(C)C)c2cc2c3cc(OCC4C[C@@H]4c4ccccc4)ccc3n(C)c12 (some centres undefined)
LTS (Mus musculus [24]): 0
T/C (Mus musculus [25]): 99%
LTS (Mus musculus [26]): 0
T/C (Mus musculus [8]): 94%
IC50 (L1210): 0.374 µM
T/C (Mus musculus [27]): 102%
IC50 (B16): 0.279 µM
LTS (Mus musculus [28]): 0

COc1cccc2c1C(=O)c1c(O)c3c(c(O)c1C2=O)C[C@@](O)(C(=O)CO)C[C@@H]3O[C@H]1C[C@H](N)[C@H](O)[C@H](C)O1 [DOXORUBICIN]
LTS (Mus musculus [29]): 2
T/C (Mus musculus [2]): 456%
T/C (Mus musculus [7]): 332%
IC50 (L1210): 0.0343 µM
IC50 (B16): 0.0076 µM
LTS (Mus musculus [30]): 4
T/C (Mus musculus [12]): 258%

Cc1c2cc[n+](C)cc2c(C)c2c1[nH]c1ccc(O)cc12 [ELLIPTINIUM]
LTS (Mus musculus [31]): 0
T/C (Mus musculus [32]): 112%
IC50 (L1210): 0.0546 µM
IC50 (B16): 0.106 µM
LTS (Mus musculus [33]): 0
T/C (Mus musculus [12]): 138%
LTS (Mus musculus [34]): 0
T/C (Mus musculus [35]): 133%
